For data set [1], the target named is T1, Bile acid receptor (Mus musculus) (UniProt Q60641).
T1 sequence (whole entry): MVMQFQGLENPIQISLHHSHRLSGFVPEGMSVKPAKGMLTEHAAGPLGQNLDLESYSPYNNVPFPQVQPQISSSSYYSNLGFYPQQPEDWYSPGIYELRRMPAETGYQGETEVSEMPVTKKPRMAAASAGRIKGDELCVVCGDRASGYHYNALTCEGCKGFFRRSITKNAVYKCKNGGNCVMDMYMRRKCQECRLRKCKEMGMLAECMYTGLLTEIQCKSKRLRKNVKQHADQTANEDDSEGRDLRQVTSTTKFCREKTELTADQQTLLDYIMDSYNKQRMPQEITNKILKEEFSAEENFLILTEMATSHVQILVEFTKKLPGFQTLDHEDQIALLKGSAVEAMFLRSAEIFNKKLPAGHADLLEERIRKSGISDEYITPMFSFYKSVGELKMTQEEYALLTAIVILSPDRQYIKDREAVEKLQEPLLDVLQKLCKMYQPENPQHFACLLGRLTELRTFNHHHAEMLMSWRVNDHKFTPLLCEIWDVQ
The experiment in a line: In vivo agonist activity at FXR in C57BL/6J mouse assessed as fold upregulation of SHP mRNA expression in ileum at 10 mg/kg, po measured after 6 hrs by qRT-PCR analysis relative to control. The class given is functional, organism-based. The gist of the method:
(§1)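 Fasting of male C57BL/6J mice (7–8 weeks) for 3 h preceded a single oral dose in 0.25% CMC-Na (wt/vol). Ileum was collected 6 h after dosing and snap-frozen. RNA was extracted with TRIzol for qRT-PCR, normalized to GAPDH (ΔΔCt). Reported as fold of vehicle group (mean ± SEM, n = 6).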
In general terms: Real-time PCR tracks product formation cycle by cycle.

The nature of data set [2]: Ratio of drug uptake in ICR mouse liver to plasma at 15 mg/kg, po measured after 8 hrs by LC-MS/MS analysis. The class given is ADME, organism-based. The method, boiled down:
(§2)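 Overnight-fasted male ICR mice (n = 3 per time point) received single oral 15 mg/kg and were refed 2 h later. Blood and liver were taken at 1.5, 4 and 8 h. Serum (10 µL) was precipitated with 100 µL methanol/acetonitrile (1:1). Liver was homogenized in ten times its weight of the same solvent. Supernatants were diluted 1:1 in ACN/H₂O and analyzed by LC-MS/MS. The ratio is liver conc (ng/g) over plasma conc (ng/mL).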

Data set [3] can be described thus: Drug uptake in ICR mouse liver at 15 mg/kg, po measured after 4 hrs by LC-MS/MS analysis. Type of data set: ADME, organism-based. As to conditions: read-out: Drug uptake. The gist of the method: as §2
A short description of data set [4]: Plasma concentration in ICR mouse at 15 mg/kg, po measured after 1.5 hrs by LC-MS/MS analysis. Type of data set: ADME, organism-based. The gist of the method:
as §2

Data set [5] in a line: Drug uptake in ICR mouse liver at 15 mg/kg, po measured after 1.5 hrs by LC-MS/MS analysis. Type of data set: ADME, organism-based. As to conditions: read-out: Drug uptake. The gist of the method: as §2
A short description of data set [6]: Ratio of drug uptake in ICR mouse liver to plasma at 15 mg/kg, po measured after 4 hrs by LC-MS/MS analysis. Type of data set: ADME, organism-based. The method, boiled down: as §2
Data set [7] deals with T2, TGR5 (G-protein coupled bile acid receptor 1) (Homo sapiens, UniProt Q8TDU6).
T2 sequence (Q8TDU6 whole entry): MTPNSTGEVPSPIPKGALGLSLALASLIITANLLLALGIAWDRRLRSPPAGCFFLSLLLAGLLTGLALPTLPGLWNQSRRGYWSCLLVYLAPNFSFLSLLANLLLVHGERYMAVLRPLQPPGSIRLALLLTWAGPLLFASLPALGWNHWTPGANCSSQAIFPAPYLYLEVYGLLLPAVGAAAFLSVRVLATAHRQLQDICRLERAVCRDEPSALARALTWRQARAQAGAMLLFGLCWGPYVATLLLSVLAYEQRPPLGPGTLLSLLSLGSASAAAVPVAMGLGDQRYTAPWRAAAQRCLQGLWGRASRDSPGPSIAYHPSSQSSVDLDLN
The experiment in a line: Agonist activity at human TGR5 expressed in HEK293 cells co-transfected with CRE-Luc reporter plasmid assessed as receptor transactivation incubated for 5.5 hrs by luciferase reporter gene assay relative to OCA. Type of data set: cell-based. Conditions: read-out: Efficacy.

Data set [8] in a line: Drug uptake in ICR mouse liver at 15 mg/kg, po measured after 8 hrs by LC-MS/MS analysis. The class given is ADME, organism-based. Conditions: read-out: Drug uptake. The gist of the method: as §2
Data set [9] deals with T1, Bile acid receptor (Mus musculus). The experiment in a line: Agonist activity at FXR in C57BL/6J mouse hepatocytes assessed as upregulation of SHP mRNA expression incubated for 24 hrs by qRT-PCR analysis. The class given is cell-based. Conditions: Hepatocyte, filed as agonist, dose 0.4-10 µM. The method, boiled down: (§3)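 Hepatocytes isolated from overnight-fasted male C57BL/6J mice (8–12 weeks), allowed 4 h to adhere, then given vehicle (0.5% DMSO) or compound at 0.4, 2 and 10 μM for 24 h. TRIzol RNA extraction, then qRT-PCR with GAPDH normalization by ΔΔCt. Values are expressed as fold over vehicle (mean ± S.E.M, n = 3).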

Data set [10] addresses T3, G-protein coupled bile acid receptor 1 (Homo sapiens, UniProt Q8TDU6).
T3 sequence (Q8TDU6 whole entry): T2 sequence (Q8TDU6 whole entry)
The experiment in a line: Agonist activity at human TGR5 expressed in HEK293 cells co-transfected with CRE-Luc reporter plasmid assessed as receptor transactivation incubated for 5.5 hrs by luciferase reporter gene assay. The class given is cell-based.

Data set [11] has as its target T1, Bile acid receptor (Mus musculus). The experiment in a line: Agonist activity at FXR in C57BL/6J mouse hepatocytes assessed as fold upregulation of SHP mRNA expression at 10 uM incubated for 24 hrs by qRT-PCR analysis relative to control. The class given is cell-based. As to conditions: Hepatocyte. The method, boiled down: as §3
Data set [12] shares this target. The experiment in a line: Agonist activity at FXR in C57BL/6J mouse hepatocytes assessed as upregulation of BSEP mRNA expression at 0.4 to 10 uM incubated for 24 hrs by qRT-PCR analysis. Type of data set: cell-based. As to conditions: Hepatocyte, filed as agonist, dose 0.4-10 µM. The method, boiled down: as §3
Data set [13] is described as follows: Ratio of drug uptake in ICR mouse liver to plasma at 15 mg/kg, po measured after 1.5 hrs by LC-MS/MS analysis. Type of data set: ADME, organism-based. The gist of the method:
as §2

For data set [14], the target named is T1, Bile acid receptor (Mus musculus). The experiment in a line: In vivo agonist activity at FXR in C57BL/6J mouse assessed as fold upregulation of SHP mRNA expression in liver at 10 mg/kg, po measured after 6 hrs by qRT-PCR analysis relative to control. Type of data set: functional, organism-based. The method, boiled down:
(§4)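 Male C57BL/6J mice (7–8 weeks) were fasted 3 h, then dosed orally once in 0.25% CMC-Na (wt/vol) vehicle. Sacrificed 6 h post-dose; liver snap-frozen at -80 °C. TRIzol RNA extraction and qRT-PCR with GAPDH normalization (ΔΔCt). Results are fold over vehicle group (mean ± S.E.M, n = 6).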

The nature of data set [15]: Plasma concentration in ICR mouse at 15 mg/kg, po measured after 8 hrs by LC-MS/MS analysis. The class given is ADME, organism-based. The method, boiled down:
as §2

Data set [16] can be described thus: Plasma concentration in ICR mouse at 15 mg/kg, po measured after 4 hrs by LC-MS/MS analysis. Type of data set: ADME, organism-based. The gist of the method: as §2
In data set [17] the target is T1, Bile acid receptor (Mus musculus). The experiment in a line: In vivo agonist activity at FXR in C57BL/6J mouse assessed as downregulation of CYP7A1 mRNA expression in liver at 10 mg/kg, po measured after 6 hrs by qRT-PCR analysis. Type of data set: functional, organism-based. The gist of the method:
as §4

The next data set deals with T4, Bile acid receptor (Homo sapiens, UniProt Q96RI1).
T4 sequence (Q96RI1 whole entry): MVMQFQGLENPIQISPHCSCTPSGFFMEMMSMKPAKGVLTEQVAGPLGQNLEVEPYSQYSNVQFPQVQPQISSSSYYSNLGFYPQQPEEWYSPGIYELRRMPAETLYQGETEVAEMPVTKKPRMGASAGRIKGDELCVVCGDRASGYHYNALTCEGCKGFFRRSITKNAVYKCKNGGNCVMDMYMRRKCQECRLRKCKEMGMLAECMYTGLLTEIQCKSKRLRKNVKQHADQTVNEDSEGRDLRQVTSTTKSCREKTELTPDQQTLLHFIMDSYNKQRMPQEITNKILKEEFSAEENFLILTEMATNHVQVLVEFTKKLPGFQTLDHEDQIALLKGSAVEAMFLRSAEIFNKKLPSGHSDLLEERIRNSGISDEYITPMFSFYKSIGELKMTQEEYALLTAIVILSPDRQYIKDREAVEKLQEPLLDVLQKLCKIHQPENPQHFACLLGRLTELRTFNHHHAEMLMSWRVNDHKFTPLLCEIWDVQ
The experiment in a line: Agonist activity at human FXR expressed in human Huh-7 cells co-transfected with FXRE-Luc reporter plasmid assessed as receptor transactivation incubated for 16 hrs by luciferase reporter gene assay. Type of data set: cell-based.

Data set [18] concerns the target T1, Bile acid receptor (Mus musculus). The experiment in a line: In vivo agonist activity at FXR in C57BL/6J mouse assessed as downregulation of CYP8B1 mRNA expression in liver at 10 mg/kg, po measured after 6 hrs by qRT-PCR analysis. Type of data set: functional, organism-based. The gist of the method:
as §4

Data set [19] shares this target. The experiment in a line: In vivo agonist activity at FXR in C57BL/6J mouse assessed as fold upregulation of FGF15 mRNA expression in ileum at 10 mg/kg, po measured after 6 hrs by qRT-PCR analysis relative to control. The class given is functional, organism-based. The gist of the method:
as §1

SMILES strings stand for the structures. Calls of active or inactive are those of the source. The calls are words filed in the database; no cut-off is given here.

The values that follow come from ChEMBL document CHEMBL5230149, “Discovery of novel ketoxime ether derivatives with potent FXR agonistic activity, oral effectiveness and high liver/blood ratio” (Bioorg Med Chem, 2021).

Broadly, the Kp is the ratio of the level in a tissue or fluid to that in plasma or blood. In general, EC50 refers to the midpoint of the concentration-response curve. For `C/C(=N\OCc1cc(C(=O)O)ccc1C#N)c1ccc(OCc2c(-c3c(Cl)cccc3Cl)noc2C2CC2)cc1Cl`, the fold change (FC) in data set [1] was 20; in data set [11], greater than 40; in data set [14], 2; in data set [19], 5. The concentration ratio (Kp) at 8 h in data set [2] is 43. Besides, the results for the concentration at 4 h in data set [3] and in data set [16] were 2610 ng/g and 45.4 ng/mL, respectively. Also, the concentration at 1.5 h in data set [4] came out at 124 ng/mL; in [5], 4530 ng/g. Besides, in data set [6], the Kp at 4 h worked out at 57. Further, in data set [7], the Emax at 5.5 h was determined as 1.1%. The concentration at 8 h is 341 ng/g in [8] and 7.8 ng/mL in data set [15]. For the same molecule, the Activity result in [9] was “Dose-Dependent Effect”. For the same molecule, the EC50 in data set [10] is greater than 100000 nM; on Bile acid receptor, 45.2 nM. In addition, the outcome in data set [12], in data set [17] and in [18] was Active. In addition, the Kp at 1.5 h in data set [13] was 37.
